GSIS activator: GLuc luminescence reporter in INS-1E cells, primary screen for activators of glucose-dependent secretion of insulin; INS-1E GLuc reporter insulin secretion, 2-3 h; activation, % at 16.6 µM; 370,000 tested, 0.61% active; AID 743287, 2014;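 active means lowest replicate activation of at least 40%, so every replicate reaches that level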;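 further: 0% = median of neutral control wells and 100% = median of IBMX positive control wells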
S100A4 MyoIIA: inhibitors of S100A4-myosin IIA peptide binding, primary screen, biochemical, fluorescence polarization, TAMRA-MyoIIA peptide | inhibition, % at 10.7 µM | Protein S100-A4 (Homo sapiens), P26447 | 360,000 tested, 0.14% active;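 active means mean inhibition of at least 70% across replicates, with every replicate also reaching that level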
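Compound dosing: one dose per compound; test system: human S100A4 monomer with TAMRA-labelled myosin IIA peptide; probe or stimulus: TAMRA-labelled myosin IIA heavy-chain peptide probe, 5 nM; medium: HEPES buffer with Ca2+, pH 7.2; schedule: 5 min incubation before reading; benchmarks: neutral control DMSO, positive control TFP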
ERAP1 inh: human ERAP1 aminopeptidase inhibitors, primary screen, biochemical, single point, plate reader; Endoplasmic reticulum aminopeptidase 1 (Homo sapiens), Q9NZ08; recombinant ERAP1, Leu-AMC fluorescence, 60 min; inhibition, % at 10.7 µM; 340,000 tested, 0.15% active; AID 652197, 2013;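 active means mean replicate inhibition of at least 30%, or all replicates individually reaching that 30% level; inactive means mean below 30% and not every replicate reaching it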;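 further: 0% = neutral control wells and 100% = L-leucinethiol positive control wells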
AF4-AF9 inh: inhibitors of AF4 peptide binding to AF9, primary screen, biochemical, AlphaScreen, biotin-AF4 peptide, FLAG-AF9, single point. Protein AF-9 (Homo sapiens), P42568. inhibition, % at 10 µM. 350,000 tested, 0.47% active. AID 651704, 2012;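 active means every replicate reaching a set inhibition limit, whatever the replicate mean, cut at about 25% in these data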;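 further: 0% = plate neutral control median and 100% = total signal loss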
Target sequence (P42568 whole entry, looked up): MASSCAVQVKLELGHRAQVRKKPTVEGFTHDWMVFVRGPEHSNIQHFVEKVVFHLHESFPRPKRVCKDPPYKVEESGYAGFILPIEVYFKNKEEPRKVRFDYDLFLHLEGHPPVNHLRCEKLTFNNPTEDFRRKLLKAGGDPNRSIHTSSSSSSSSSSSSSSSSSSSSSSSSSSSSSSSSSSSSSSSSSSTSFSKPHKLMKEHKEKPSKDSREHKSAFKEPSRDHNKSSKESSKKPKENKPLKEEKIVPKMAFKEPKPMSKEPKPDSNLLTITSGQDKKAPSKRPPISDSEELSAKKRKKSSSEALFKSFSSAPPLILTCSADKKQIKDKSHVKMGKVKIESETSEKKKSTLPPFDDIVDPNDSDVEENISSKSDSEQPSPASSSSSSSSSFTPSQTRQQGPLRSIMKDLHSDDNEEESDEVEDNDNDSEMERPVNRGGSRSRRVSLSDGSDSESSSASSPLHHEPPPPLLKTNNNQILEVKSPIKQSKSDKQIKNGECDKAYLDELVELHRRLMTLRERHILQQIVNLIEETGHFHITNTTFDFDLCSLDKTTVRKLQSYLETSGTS
RAD52 anneal inh: RAD52 DNA annealing inhibitors, primary screen, biochemical, FRET, single point, set 2; DNA repair protein RAD52 homolog (Homo sapiens), P43351; recombinant RAD52 DNA annealing, FRET fluorescence; inhibition, % at 18.7 µM; 360,000 tested, 0.46% active; AID 651710, 2012;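 active means every replicate showing at least 50% inhibition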
* marks the source's active call; other numbers are inactive results; ? = inconclusive; · = no result given; ! = not active in a repeat. Shown are actives, neighbours in structure and some others; about 1.5% of the full set was active somewhere.

SMILES | GSIS activator | S100A4 MyoIIA | ERAP1 inh | AF4-AF9 inh | RAD52 anneal inh
CCc1cc2c(=O)c(-c3nc4ccccc4n3C)coc2c(CN2CCN(C)CC2)c1O | · | -8 | · | -4 | ·
O=C(NCC1CCCO1)C1CCN(S(=O)(=O)c2ccccc2)CC1 (stereo not given) | -8 | 0 | -1 | -2 | -8
Fc1cccc(-c2ccc(C3[C@H]4CNC[C@@H]3N4Cc3ccccc3F)cc2)c1 (stereo not given in full) | 63 | 20 | -2 | 2 | 60*
CCOc1ccc(CCN2C(=S)N([C@@H](CC(C)C)CN3CCCC3CN3C(=S)NC[C@@H]3Cc3ccc(O)cc3)C[C@@H]2Cc2ccccc2)cc1 (stereo not given in full) | 8 | -3 | · | -6 | -32
CCC(=O)N1CC[C@H]2[C@H](CO)Nc3ccc(C#Cc4ccc(OC)cc4)cc3[C@H]21 | 0 | -10 | 2 | 26* | -5
CCc1nc2ccc(C(=O)NCCNC(C)=O)cn2c1N(CC)CCOC | 8 | 3 | -2 | 46* | -7
COc1cccc(-c2ccc(C3[C@H]4CNC[C@@H]3N4Cc3cc(F)ccc3F)cc2)c1 (stereo not given in full) | 2 | 28 | 0 | 2 | 54*!
O=C1OC(c2ccccc2)=C/C1=C/N1CCOCC1 | 10 | -13 | -3 | 5 | -35
O=C1N[C@@H](c2ccccc2)COCc2cn(nn2)CC[C@@H]1Cc1ccc(-c2ccccc2)cc1 | -8 | · | · | · | ·
COc1ccc(/C=N/Nc2cc(C)nc3ccc(OC)cc23)c(OC)c1 | 28 | -2 | 25 | 16 | 88*
Cn1nc(-c2ccc(Cl)cc2)c2cc(C(=O)NCCN3CCOCC3)sc21 | 3 | 3 | · | 2 | -1
COc1cccc(-c2ccc(C3[C@@H]4CN(S(=O)(=O)c5cccc(OC)c5)C[C@H]3N4)cc2)c1 (stereo not given in full) | -29 | 4 | -3 | -5 | 70*!
CCOC(=O)c1cc(CC)sc1NC(=O)COC(=O)c1cnccn1 | 69* | 0 | 3 | -1 | -5
Cn1c(NC(=O)C2CC2)cc(=O)n(C)c1=O | 15 | -12 | -1 | 49* | -7
CCN(CC)CC(O)Cn1c2ccccc2c2ccccc21 (stereo not given) | 6 | · | · | · | ·
CCOC(=O)c1cc(CC)sc1NC(=O)COC(=O)c1ccccn1 | 39 | 0 | 1 | -18 | -10
CC(C)CC#Cc1ccc2c(c1)O[C@H](CN(C)C(=O)c1cnccn1)[C@H](C)CN([C@H](C)CO)S2(=O)=O | -19 | 1 | 1 | 1 | 6
Cc1cc(=O)[nH]c(SCC(=O)c2ccccc2)c1C#N | 43* | · | · | · | ·
CCCN1[C@@H]2c3ccc(-c4cccnc4)c(=O)n3C[C@H]1[C@H](CO)[C@H]2C(=O)NCCc1cn(C)cn1 | 17 | 7 | 55* | 1 | -23
CC1=NN(C(N)=S)C(=O)C1N=Nc1ccccc1C (stereo not given) | 65* | · | · | · | ·
CCCCCCCC(=O)O | 6 | 2 | 0 | -3 | -9
Cc1cc(C)c2sc(C)[n+](CCCS(=O)(=O)[O-])c2c1 | -9 | -16 | 97* | -5 | -15
CCC(C)C(NC(N)=O)C(=O)Nc1ccc(OCc2ccccc2)cc1 (stereo not given) | 9 | -28 | · | 6 | -8
COCCCNC(=O)[C@@]1(Cc2ccccc2N=[N+]=[N-])N=C(c2ccc(OCCCO)cc2)O[C@H]1c1ccccc1N=[N+]=[N-] | · | -38 | -2 | 4 | -16
CN1C(=O)c2cc(NC(=O)c3cccc(F)c3)ccc2OC[C@H]2O[C@@H](CC(=O)NCc3ccccc3)CC[C@H]21 | -4 | · | · | · | ·
SMILES | GSIS activator | S100A4 MyoIIA | ERAP1 inh | AF4-AF9 inh | RAD52 anneal inh
C(=C\c1ccc(C2[C@@H]3CN(Cc4cccnc4)C[C@H]2N3)cc1)/c1ccccc1 (stereo not given in full) | -13 | ? | -1 | 33* | 70*!
CCCN1C[C@@H](C)[C@H](OC)CN(C)C(=O)c2cc(NC(=O)Nc3ccccc3F)ccc2OC[C@H]1C | -14 | -2 | · | 0 | 27
COc1cccc(S(=O)(=O)N2C[C@@H]3N[C@H](C2)C3c2ccc(-c3ccccc3OC)cc2)c1 (stereo not given in full) | -25 | 4 | 4 | 2 | 56*!
C[C@@H]1CCCCO[C@@H](CN(C)C(=O)Cc2ccccc2)[C@H](C)CN([C@H](C)CO)C(=O)c2cc(NS(=O)(=O)c3ccc(Cl)cc3)ccc2O1 | -30 | -6 | 4 | -4 | -12
CC(C)(C)c1ccc(OCC(=O)Nc2ccc(-c3nc4cccnc4o3)cc2)cc1 | 106* | · | · | · | ·
C[C@H](CO)N1C[C@H](C)[C@H](CN(C)S(=O)(=O)c2ccc(C#N)cc2)Oc2ncc(C#CCN(C)C)cc2C1=O | 18 | -14 | 1 | -1 | -11
CC(C)C[C@H](NC(=O)c1[nH]cnc1C(=O)N[C@@H](C)c1ccccc1)C(=O)OC(C)(C)C | 88* | -5 | 2 | · | -11
COc1ccc2c3c(n(C)c2c1)[C@@H](CO)NCC31CCN(Cc2ccc(F)cc2)CC1 | -8 | · | · | · | ·
CS(=O)(=O)c1ccc(S(=O)CC(=O)OCc2ccccc2)c([N+](=O)[O-])c1 (stereo not given) | 81* | -2 | 2 | -11 | -10
O=C(CN1C(=O)C2(OCCO2)c2cc(Br)ccc21)NO | 13 | -4 | 34* | · | -14
CN(C)CCCN(C(=O)COc1ccc(Cl)cc1)c1nc2cc3c(cc2s1)OCCO3 | -62 | -7 | 2 | 9 | 60*
C#CCN1C(=O)S/C(=C\c2ccc(N3CCOCC3)cc2C)C1=O | 22 | · | · | · | ·
COc1ccc(-n2sc3ccc(F)cc3c2=O)cc1 | 32 | 3 | 6 | -24 | -24
C[C@H](CO)N1C[C@H](C)[C@H](CN(C)Cc2ccc3c(c2)OCO3)Oc2ccc(N(C)C)cc2C1=O | -1 | 11 | 6 | 3 | -9
Cn1c(/C(C#N)=C/c2ccncc2)nc2ccccc21 | 8 | -21 | -5 | -2 | -46
COc1ccc(CN/C(C)=C(/C#N)C(N)=O)cc1OC | 65* | · | · | · | ·
O=C(O)COc1ccccc1-c1ccccc1 | 41* | 1 | -2 | -6 | -18

Assay outcomes deposited in PubChem by Broad Institute.
